Data as given in ChEMBL document CHEMBL5058577, “EUbOPEN Chemogenomics Library 2 (Multiplex)” (2022).

Test system: Fibroblast
Test: Multiplex assay against human fibroblast
Type: toxicity, cell-based
Summary of the method: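 Live cells were stained at seeding with Hoechst33342, BioTracker Green Microtubule Cytoskeleton Dye, MitoTracker Red and Annexin V Alexa Fluor 680, then imaged on a CQ1 microscope at 37°C and 5% CO2 after compound addition. CellPathfinder machine-learning gating split cells into Hoechst high-intensity objects or normal cells. Normal cells were split into healthy, pyknosed or fragmented nuclei, and pyknosed cells into mitotic or apoptotic. Tubulin, mitochondrial-mass and membrane-permeability phenotypes are per cents of healthy-nucleus cells.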

[1] = 12 h, 1 µM, compound concentration 1 uM, replicate 1
[2] = 12 h, 1 µM, compound concentration 1 uM, replicate 2
[3] = 12 h, 10 µM, compound concentration 10 uM, replicate 1
[4] = 12 h, 10 µM, compound concentration 10 uM, replicate 2
[5] = 24 h, 1 µM, compound concentration 1 uM, replicate 1
[6] = 24 h, 1 µM, compound concentration 1 uM, replicate 2
[7] = 24 h, 10 µM, compound concentration 10 uM, replicate 1
[8] = 24 h, 10 µM, compound concentration 10 uM, replicate 2
[9] = 48 h, 1 µM, compound concentration 1 uM, replicate 1
[10] = 48 h, 1 µM, compound concentration 1 uM, replicate 2
[11] = 48 h, 10 µM, compound concentration 10 uM, replicate 1
[12] = 48 h, 10 µM, compound concentration 10 uM, replicate 2

CCCn1c(=O)c2[nH]c(C3CCCC3)nc2n(CCC)c1=O [1,3-DIPROPYL-8-CYCLOPENTYLXANTHINE [DPCPX]]
Population Apoptotic (%) [1]: 38%
Population Fragmented Nuclei (%) [1]: 10%
Population Healthy Nuclei (%) [1]: 73%
Population Hoechst High Intensity Objects (%) [1]: 3%
Population Membrane Permeable-Phenotype (%) [1]: 0%
Population Mitochondria Different-Phenotype (%) [1]: 1%
Population Mitotic Cells (%) [1]: 61%
Population Normal (%) [1]: 96%
Population Pyknosed Nuclei (%) [1]: 15%
Population Tubulin-Different-Phenotype (%) [1]: 29%
Total Cell Count [1]: 175
Population Apoptotic (%) [2]: 30%
Population Fragmented Nuclei (%) [2]: 25%
Population Healthy Nuclei (%) [2]: 46%
Population Membrane Permeable-Phenotype (%) [2]: 1%
Population Mitochondria Different-Phenotype (%) [2]: 10%
Population Mitotic Cells (%) [2]: 69%
Population Pyknosed Nuclei (%) [2]: 28%
Population Tubulin-Different-Phenotype (%) [2]: 50%
Total Cell Count [2]: 156
Population Apoptotic (%) [3]: 58%
Population Fragmented Nuclei (%) [3]: 18%
Population Healthy Nuclei (%) [3]: 65%
Population Hoechst High Intensity Objects (%) [3]: 3%
Population Membrane Permeable-Phenotype (%) [3]: 0%
Population Mitochondria Different-Phenotype (%) [3]: 10%
Population Mitotic Cells (%) [3]: 41%
Population Normal (%) [3]: 96%
Population Pyknosed Nuclei (%) [3]: 17%
Population Tubulin-Different-Phenotype (%) [3]: 47%
Total Cell Count [3]: 104
Population Apoptotic (%) [4]: 25%
Population Fragmented Nuclei (%) [4]: 32%
Population Healthy Nuclei (%) [4]: 47%
Population Hoechst High Intensity Objects (%) [4]: 6%
Population Membrane Permeable-Phenotype (%) [4]: 12%
Population Mitochondria Different-Phenotype (%) [4]: 3%
Population Mitotic Cells (%) [4]: 75%
Population Normal (%) [4]: 93%
Population Pyknosed Nuclei (%) [4]: 20%
Population Tubulin-Different-Phenotype (%) [4]: 59%
Total Cell Count [4]: 129
Population Apoptotic (%) [5]: 50%
Population Fragmented Nuclei (%) [5]: 13%
Population Healthy Nuclei (%) [5]: 77%
Population Hoechst High Intensity Objects (%) [5]: 2%
Population Membrane Permeable-Phenotype (%) [5]: 0%
Population Mitochondria Different-Phenotype (%) [5]: 2%
Population Mitotic Cells (%) [5]: 50%
Population Normal (%) [5]: 97%
Population Pyknosed Nuclei (%) [5]: 9%
Population Tubulin-Different-Phenotype (%) [5]: 30%
Total Cell Count [5]: 177
Population Apoptotic (%) [6]: 75%
Population Fragmented Nuclei (%) [6]: 30%
Population Healthy Nuclei (%) [6]: 48%
Population Hoechst High Intensity Objects (%) [6]: 3%
Population Membrane Permeable-Phenotype (%) [6]: 4%
Population Mitochondria Different-Phenotype (%) [6]: 12%
Population Mitotic Cells (%) [6]: 24%
Population Normal (%) [6]: 96%
Population Pyknosed Nuclei (%) [6]: 21%
Population Tubulin-Different-Phenotype (%) [6]: 54%
Total Cell Count [6]: 159
Population Apoptotic (%) [7]: 63%
Population Fragmented Nuclei (%) [7]: 17%
Population Healthy Nuclei (%) [7]: 61%
Population Hoechst High Intensity Objects (%) [7]: 3%
Population Membrane Permeable-Phenotype (%) [7]: 6%
Population Mitochondria Different-Phenotype (%) [7]: 9%
Population Mitotic Cells (%) [7]: 36%
Population Normal (%) [7]: 96%
Population Pyknosed Nuclei (%) [7]: 22%
Population Tubulin-Different-Phenotype (%) [7]: 49%
Total Cell Count [7]: 104
Population Apoptotic (%) [8]: 20%
Population Fragmented Nuclei (%) [8]: 35%
Population Healthy Nuclei (%) [8]: 40%
Population Hoechst High Intensity Objects (%) [8]: 6%
Population Membrane Permeable-Phenotype (%) [8]: 8%
Population Mitochondria Different-Phenotype (%) [8]: 4%
Population Mitotic Cells (%) [8]: 79%
Population Normal (%) [8]: 93%
Population Pyknosed Nuclei (%) [8]: 24%
Population Tubulin-Different-Phenotype (%) [8]: 63%
Total Cell Count [8]: 125
Population Apoptotic (%) [9]: 72%
Population Fragmented Nuclei (%) [9]: 16%
Population Healthy Nuclei (%) [9]: 70%
Population Hoechst High Intensity Objects (%) [9]: 2%
Population Membrane Permeable-Phenotype (%) [9]: 0%
Population Mitochondria Different-Phenotype (%) [9]: 1%
Population Mitotic Cells (%) [9]: 27%
Population Normal (%) [9]: 97%
Population Pyknosed Nuclei (%) [9]: 12%
Population Tubulin-Different-Phenotype (%) [9]: 35%
Total Cell Count [9]: 182
Population Apoptotic (%) [10]: 47%
Population Fragmented Nuclei (%) [10]: 39%
Population Healthy Nuclei (%) [10]: 48%
Population Hoechst High Intensity Objects (%) [10]: 7%
Population Membrane Permeable-Phenotype (%) [10]: 5%
Population Mitochondria Different-Phenotype (%) [10]: 12%
Population Mitotic Cells (%) [10]: 52%
Population Normal (%) [10]: 92%
Population Tubulin-Different-Phenotype (%) [10]: 55%
Total Cell Count [10]: 170
Population Apoptotic (%) [11]: 57%
Population Fragmented Nuclei (%) [11]: 24%
Population Healthy Nuclei (%) [11]: 55%
Population Hoechst High Intensity Objects (%) [11]: 3%
Population Membrane Permeable-Phenotype (%) [11]: 1%
Population Mitochondria Different-Phenotype (%) [11]: 13%
Population Mitotic Cells (%) [11]: 42%
Population Normal (%) [11]: 96%
Population Pyknosed Nuclei (%) [11]: 20%
Population Tubulin-Different-Phenotype (%) [11]: 50%
Total Cell Count [11]: 98
Population Apoptotic (%) [12]: 50%
Population Fragmented Nuclei (%) [12]: 43%
Population Healthy Nuclei (%) [12]: 45%
Population Hoechst High Intensity Objects (%) [12]: 2%
Population Membrane Permeable-Phenotype (%) [12]: 16%
Population Mitochondria Different-Phenotype (%) [12]: 8%
Population Mitotic Cells (%) [12]: 50%
Population Normal (%) [12]: 97%
Population Pyknosed Nuclei (%) [12]: 10%
Population Tubulin-Different-Phenotype (%) [12]: 78%
Total Cell Count [12]: 136
